Experimental data published in ChEMBL document CHEMBL1125273, “Synthesis and biological evaluation of quinocarcin derivatives: thioalkyl-substituted quinones and hydroquinones” (J Med Chem, 1991).
In brackets after ≈: the same amount, converted by molar mass.

Columns and labels:
[1] = Antitumor activity in vivo in CD2F1 mice measured in terms of percent increase in lifespan calculated at a dose of 12.5 mg/kg intraperitoneally on day one.; type: functional; settings: Mus musculus, ip, route intraperitoneal
Procedure, shortened: (§1)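 P388 lymphocytic leukemia cells (1×10^6) were implanted ip into CD2F1 mice (about 22 g), five mice per group. Drug was given ip from the day after implantation, either once (day 1) or daily on days 1–5. ILS = (T/C − 1) × 100, where T and C are the median survival times of treated and control mice.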

HeLa = assay: In vitro concentration required to inhibit the growth of HeLa S3 cells by 50%; type: functional, cell-based; settings: Homo sapiens
Procedure, shortened: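 HeLa S3 cells (5 × 10⁴) seeded in Eagle's MEM with 10% FBS and 0.06 mg/mL kanamycin; graded drug concentrations, diluted in growth medium, added 24 h after seeding. Incubated 72 h at 37 °C, humidified 5% CO₂. Monolayers then washed, detached with 0.05% trypsin/0.02% EDTA and counted electronically; IC50 taken as concentration giving 50% growth inhibition.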

[2] = Antitumor activity in vivo in CD2F1 mice measured in terms of percent increase in lifespan calculated at a dose of 6.25 mg/kg intraperitoneally on days 1-5.; type: functional; settings: Mus musculus, ip, route intraperitoneal; procedure, shortened: as §1
[3] = Ratio of the ILS tested compound/quinocarcin was determined for day one in CD2F1 mice.; type: functional, Mus musculus
Procedure, shortened: (§2)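 CD2F1 mice (5 per group) received 10^6 P388 cells ip. Drug was given ip on day 1 or on days 1–5. ILS was taken as (T/C − 1) × 100 from median survival times, and each compound's ILS was divided by the ILS of quinocarcin.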

[4] = Ratio of the ILS tested compound/quinocarcin was determined in CD2F1 mice on days 1-5.; type: functional, Mus musculus; procedure, shortened: as §2
[5] = Antitumor activity in vivo in CD2F1 mice measured in terms of percent increase in lifespan calculated at a dose of 50 mg/kg intraperitoneally on day one.; type: functional; settings: Mus musculus, ip, route intraperitoneal; procedure, shortened: as §1
[6] = Antitumor activity in vivo in CD2F1 mice measured in terms of percent increase in lifespan calculated at a dose of 50 mg/kg intraperitoneally on days 1-5.; type: functional; settings: Mus musculus, ip, route intraperitoneal; procedure, shortened: as §1
[7] = Antitumor activity in vivo in CD2F1 mice measured in terms of percent increase in lifespan calculated at a dose of 3.13 mg/kg intraperitoneally on days 1-5.; type: functional; settings: Mus musculus, ip, route intraperitoneal; procedure, shortened: as §1
[8] = Antitumor activity in vivo in CD2F1 mice measured in terms of percent increase in lifespan calculated at a dose of 6.25 mg/kg intraperitoneally on day one.; type: functional; settings: Mus musculus, ip, route intraperitoneal; procedure, shortened: as §1
CCRF S-180 [9] = assay: Ratio of ILS tested compound/quinocarcin against murine sarcoma S-180 tumor cell line implanted subcutaneously in mice and the compound administered intravenously at a dose of 3.13 mg/kg on days 1-5.; type: functional, Mus musculus; settings: route intravenous
Homo sapiens [10] = assay: Ratio of ILS tested compound/quinocarcin against human mammary carcinoma MX-1 cell line implanted subcutaneously in mice and the compound administered intravenously at a dose of 2.97 mg/kg on days 1-5.; type: functional; settings: route intravenous
Homo sapiens [11] = assay: Ratio of ILS tested compound/quinocarcin against human mammary carcinoma MX-1 cell line implanted subcutaneously in mice and the compound administered intravenously at a dose of 4.67 mg/kg on days 1-5.c means number of cured mice.; type: functional; settings: route intravenous
[12] = Antitumor activity in vivo in CD2F1 mice measured in terms of percent increase in lifespan calculated at a dose of 1.56 mg/kg intraperitoneally on days 1-5.; type: functional; settings: Mus musculus, ip, route intraperitoneal; procedure, shortened: as §1
CCRF S-180 [13] = assay: Ratio of ILS tested compound/quinocarcin against murine sarcoma S-180 tumor cell line implanted subcutaneously in mice and the compound administered intravenously at a dose of 6.25 mg/kg on days 1-5.; type: functional, Mus musculus; settings: route intravenous
Homo sapiens [14] = assay: Ratio of ILS tested compound/quinocarcin against human mammary carcinoma MX-1 cell line implanted subcutaneously in mice and the compound administered intravenously at a dose of 12.7 mg/kg on days 1-5.c means number of cured mice.; type: functional; settings: route intravenous
Homo sapiens [15] = assay: Ratio of ILS tested compound/quinocarcin against human mammary carcinoma MX-1 cell line implanted subcutaneously in mice and the compound administered intravenously at a dose of 4.41 mg/kg on days 1-5.; type: functional; settings: route intravenous
[16] = Antitumor activity in vivo in CD2F1 mice measured in terms of percent increase in lifespan calculated at a dose of 12.5 mg/kg intraperitoneally on days 1-5.; type: functional; settings: Mus musculus, ip, route intraperitoneal; procedure, shortened: as §1

Row | SMILES | ILS at 12.5 mg/kg [1] | IC50 (HeLa) | ILS at 6.25 mg/kg [2] | R [3] | R [4] | ILS at 6.25 mg/kg [8] | also measured
1 | CCCSC1=C(SCCC)C(=O)C2=C(C[C@H]3[C@H]4[C@H](C(=O)O)C[C@@H](C5OC[C@@H]2N53)N4C)C1=O (some centres undefined) | 58% | 0.03 µg/mL (≈ 0.0627 µM) | 86% | 1.21 | 0.98 |  | 
2 | COc1c2c(c(OC)c(SC(C)C)c1SC(C)C)[C@H](CO)N1C(C#N)[C@@H]3C[C@@H](C(=O)O)[C@H]([C@@H]1C2)N3C (some centres undefined) |  | 0.17 µg/mL (≈ 0.317 µM) |  |  |  |  | ILS at 50 mg/kg [5]: 7%
3 | CSc1c(O)c2c(c(O)c1SC)[C@@H]1COC3[C@@H]4C[C@@H](C(=O)O)[C@H]([C@H](C2)N31)N4C (some centres undefined) | 65% | 0.13 µg/mL (≈ 0.306 µM) | 59% | 1.51 | 0.57 |  | 
4 | CCOC(=O)CSC1=C(SCC(=O)OCC)C(=O)C2=C(C[C@H]3[C@H]4[C@H](C(=O)O)C[C@@H](C(C#N)N3[C@H]2CO)N4C)C1=O (some centres undefined) |  | 9.96 µg/mL (≈ 16.8 µM) |  |  |  |  | ILS at 50 mg/kg [6]: 30%
5 | CCSC1=C(SCC)C(=O)C2=C(C[C@H]3[C@H]4[C@H](C(=O)O)C[C@@H](C5OC[C@@H]2N53)N4C)C1=O (some centres undefined) |  | 0.08 µg/mL (≈ 0.178 µM) |  | 1.33 | 0.93 | 64% | ILS at 3.13 mg/kg [7]: 82%
6 | CC(C)SC1=C(SC(C)C)C(=O)C2=C(C[C@H]3[C@H]4[C@H](C(=O)O)C[C@@H](C5OC[C@@H]2N53)N4C)C1=O (some centres undefined) |  | 0.0019 µg/mL (≈ 0.00397 µM) |  | 1.57 | 1.11 | 69% | T/C (CCRF S-180 [9]): 0.73; T/C (Homo sapiens [10]): 0.046; ILS at 3.13 mg/kg [7]: 98%; T/C (Homo sapiens [11]): 0
7 | CCSc1c(O)c2c(c(O)c1OC)[C@H](CO)N1C(C#N)[C@@H]3C[C@@H](C(=O)O)[C@H]([C@@H]1C2)N3C (some centres undefined) | 28% | 1.18 µg/mL (≈ 2.62 µM) | 58% | 0.65 | 0.79 |  | 
8 | COC1=C(SC(C)C)C(=O)C2=C(C[C@H]3[C@H]4[C@H](C(=O)O)C[C@@H](C5OC[C@@H]2N53)N4C)C1=O (some centres undefined) |  | 2.37 µg/mL (≈ 5.45 µM) |  | 1.25 | 0.63 | 30% | ILS at 1.56 mg/kg [12]: 51%
9 | CSc1c(O)c2c(c(O)c1SC)[C@H](CO)N1C(C#N)[C@@H]3C[C@@H](C(=O)O)[C@H]([C@@H]1C2)N3C (some centres undefined) |  | 0.09 µg/mL (≈ 0.199 µM) |  | 1.09 | 0.86 | 47% | T/C (CCRF S-180 [13]): 0.4; T/C (Homo sapiens [14]): 0; ILS at 3.13 mg/kg [7]: 92%; T/C (Homo sapiens [15]): 0.067
10 | CCSC1=C(SCC)C(=O)C2=C(C[C@H]3[C@H]4[C@H](C(=O)O)C[C@@H](C(C#N)N3[C@H]2CO)N4C)C1=O (some centres undefined) | 50% | 0.11 µg/mL (≈ 0.23 µM) | 51% | 1.16 | 0.42 |  | 
11 | COC1=C(SC(C)C)C(=O)C2=C(C[C@H]3[C@H]4[C@H](C(=O)O)C[C@@H](C(C#N)N3[C@H]2CO)N4C)C1=O (some centres undefined) | 17% | 0.56 µg/mL (≈ 1.21 µM) |  |  | 1 |  | ILS at 12.5 mg/kg [16]: 75%
12 | COC1=C(SC(C)C)C(=O)C2=C(C1=O)[C@H](CO)N1C(C#N)[C@@H]3C[C@@H](C(=O)O)[C@H]([C@@H]1C2)N3C (some centres undefined) | 21% | 1.12 µg/mL (≈ 2.43 µM) |  | 0.58 | 0.68 |  | ILS at 12.5 mg/kg [16]: 51%
